Data from article PMC5042352 (Analytical methods : advancing methods and applications, 2016).
Read-outs that look alike come from different tables or passages of the source.

What was measured:
[1] = Stability of the analytes in human plasma at QC levels; type: in vitro ADME; details: n = 5; for Short-term Dev. (%) / Short-term MCM ± SD: 6 h, r.t.; for Short-term Dev. (%) / Short-term MCM ± SD / Long-term Dev. (%) / Long-term MCM ± SD / Freeze–thaw Dev. (%) / Freeze–thaw MCM ± SD: human plasma; for Long-term Dev. (%) / Long-term MCM ± SD: 40 days; for Long-term Dev. (%) / Long-term MCM ± SD / Freeze–thaw Dev. (%) / Freeze–thaw MCM ± SD: −40 °C; for The autosampler Dev. (24h, %) / The autosampler MCM ± SD (24h) / The autosampler Dev. (48h, %) / The autosampler MCM ± SD (48h): autosampler r.t.; for Freeze–thaw Dev. (%) / Freeze–thaw MCM ± SD: four cycles
Method in brief: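 QC plasma made by spiking working solution into drug-free human plasma (1:9); the phosphate ester is pre-stabilised with 2M sodium cacodylate and 50% KF. Freeze-thaw: frozen at −40 °C for 24 h, thawed at 25 °C. Short-term: 6 h at room temperature. Long-term: −40 °C for 40 days. Quantified by UPLC-MS/MS against 1/x-weighted analyte/IS peak-area-ratio calibration curves.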

[2] = reported; cited from earlier work
[3] = type: in vivo, human (Chinese male healthy subjects); details: mean ± SD, n = 23; for Tmax / T½ (half-life of elimination): single i.m. injection

For `CCC(=O)O[C@]1(C(=O)CO)[C@@H](C)C[C@H]2[C@@H]3CCC4=CC(=O)C=C[C@]4(C)[C@@]3(F)[C@@H](O)C[C@@]21C` [B17P, betamethasone 17-monopropionate], the “Short-term Dev. (%)” value ([1]; high QC) was −8.39%, the “Short-term MCM ± SD” value ([1]; high QC) was 3.435 ± 0.353 × 10^−9 mol·dm^−3 and the “Long-term Dev. (%)” value ([1]; high QC) was 10.5%. The “Long-term MCM ± SD” value ([1]; high QC) was 4.185 ± 0.616 × 10^−9 mol·dm^−3, the “The autosampler Dev. (24h, %)” value ([1]; high QC) was −12.14% and the “The autosampler MCM ± SD (24h)” value ([1]; high QC) was 3.295 ± 0.304 × 10^−9 mol·dm^−3. The “The autosampler Dev. (48h, %)” value ([1]; high QC) was −4.7%, the “The autosampler MCM ± SD (48h)” value ([1]; high QC) was 3.574 ± 0.531 × 10^−9 mol·dm^−3 and the “Freeze–thaw Dev. (%)” value ([1]; high QC) was 2.2%. For the same compound, the “Freeze–thaw MCM ± SD” value ([1]; high QC) was 3.832 ± 0.330 × 10^−9 mol·dm^−3, the “Short-term Dev. (%)” value ([1]; low QC) was 9.09% and the “Short-term MCM ± SD” value ([1]; low QC) was 0.214 ± 0.020 × 10^−9 mol·dm^−3. The “Long-term Dev. (%)” value ([1]; low QC) was 4.54%, the “Long-term MCM ± SD” value ([1]; low QC) was 0.205 ± 0.027 × 10^−9 mol·dm^−3 and the “The autosampler Dev. (24h, %)” value ([1]; low QC) was 5.68%. The “The autosampler MCM ± SD (24h)” value ([1]; low QC) was 0.208 ± 0.022 × 10^−9 mol·dm^−3, the “The autosampler Dev. (48h, %)” value ([1]; low QC) was −5.68% and the “The autosampler MCM ± SD (48h)” value ([1]; low QC) was 0.185 ± 0.025 × 10^−9 mol·dm^−3. For the same compound, the “Freeze–thaw Dev. (%)” value ([1]; low QC) was 12.5%, the “Freeze–thaw MCM ± SD” value ([1]; low QC) was 0.221 ± 0.335 × 10^−9 mol·dm^−3 and the “Short-term Dev. (%)” value ([1]; middle QC) was 2.08%. The “Short-term MCM ± SD” value ([1]; middle QC) was 1.196 ± 0.112 × 10^−9 mol·dm^−3, the “Long-term Dev. (%)” value ([1]; middle QC) was 5.91% and the “Long-term MCM ± SD” value ([1]; middle QC) was 1.241 ± 0.129 × 10^−9 mol·dm^−3. The “The autosampler Dev. (24h, %)” value ([1]; middle QC) was 7.80%, the “The autosampler MCM ± SD (24h)” value ([1]; middle QC) was 1.266 ± 0.094 × 10^−9 mol·dm^−3 and the “The autosampler Dev. (48h, %)” value ([1]; middle QC) was −5.02%. The “The autosampler MCM ± SD (48h)” value ([1]; middle QC) was 1.114 ± 0.129 × 10^−9 mol·dm^−3, the “Freeze–thaw Dev. (%)” value ([1]; middle QC) was 6.62% and the “Freeze–thaw MCM ± SD” value ([1]; middle QC) was 1.250 ± 0.112 × 10^−9 mol·dm^−3. For the same compound, the elimination half-life time [2] was 80.8 h, the “AUC0–∞” value ([3]; Reference formulation) was 281.7 ± 91.50 × 10^−9 mol·dm^−3·h^−1 and the Tmax ([3]; Reference formulation) was 17.74 ± 13.04 h. For the same compound, the “T½ (half-life of elimination)” value ([3]; Reference formulation) was 106.6 ± 35.93 h, the “AUC0–∞” value ([3]; Test formulation) was 305.4 ± 108.1 × 10^−9 mol·dm^−3·h^−1 and the Tmax ([3]; Test formulation) was 19.83 ± 12.27 h. For the same compound, the “T½ (half-life of elimination)” value ([3]; Test formulation) was 101.3 ± 39.43 h and the “AUC0–t” value ([3]; Test formulation, t = 4 h (BDP), 120 h (BOH), 360 h (B17P)) was 259.2 ± 89.1 × 10^−9 mol·dm^−3·h^−1.
